# In ChEMBL document CHEMBL4364314, “Design, synthesis and biological evaluation of 6-deoxy O-spiroketal C-arylglucosides as novel renal sodium-dependent glucose cotransporter 2 (SGLT2) inhibitors for the treatment of type 2 diabetes” (Eur J Med Chem, 2019):
# Legend:
# [1] = molecular target: T1, Sodium/glucose cotransporter 1 (Homo sapiens, UniProt P13866); assay: Inhibition of human full length SGLT1 expressed in NIH3T3 cells measured after 1 hr in presence of [14C]-methyl-alpha -D-glucopyranoside by scintillation counter method; assay type: cell-based
# T1 sequence (P13866 whole entry): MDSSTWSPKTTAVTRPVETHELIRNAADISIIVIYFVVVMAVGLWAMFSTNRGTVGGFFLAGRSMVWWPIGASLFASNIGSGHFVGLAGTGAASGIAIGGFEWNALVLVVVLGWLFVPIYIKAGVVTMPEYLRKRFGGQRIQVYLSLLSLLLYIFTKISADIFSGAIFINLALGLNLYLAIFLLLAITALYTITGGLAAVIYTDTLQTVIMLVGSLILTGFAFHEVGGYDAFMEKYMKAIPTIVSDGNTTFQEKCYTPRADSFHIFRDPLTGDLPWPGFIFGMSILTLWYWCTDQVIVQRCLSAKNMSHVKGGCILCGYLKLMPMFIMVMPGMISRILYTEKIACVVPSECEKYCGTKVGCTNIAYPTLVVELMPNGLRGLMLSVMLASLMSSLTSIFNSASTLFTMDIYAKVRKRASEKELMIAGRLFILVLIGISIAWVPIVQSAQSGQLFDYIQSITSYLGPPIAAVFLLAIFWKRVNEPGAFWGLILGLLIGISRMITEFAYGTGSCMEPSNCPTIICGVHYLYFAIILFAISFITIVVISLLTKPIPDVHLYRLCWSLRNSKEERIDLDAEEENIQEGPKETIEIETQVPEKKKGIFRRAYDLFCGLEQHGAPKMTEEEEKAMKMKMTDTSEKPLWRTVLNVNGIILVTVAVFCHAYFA
# Outline: (§1)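 Stable NIH3T3 lines from retroviral transduction of full-length hSGLT1 or hSGLT2 (pBABE-puro, 8 µg/mL polybrene, puromycin 2 µg/mL selection for 2 weeks). Cells plated 2 days ahead, 2 mmol/L sodium butyrate added day 2. Read by scintillation counting. Compound-free buffer served as negative control, sodium-free N-methyl-glucamine buffer as blank.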
# [2] = molecular target: T2, Sodium/glucose cotransporter 2 (Homo sapiens, UniProt P31639); assay: Inhibition of human full length SGLT2 expressed in NIH3T3 cells measured after 1 hr in presence of [14C]-methyl-alpha -D-glucopyranoside by scintillation counter method; assay type: cell-based; outline: as §1
# T2 sequence (P31639 whole entry): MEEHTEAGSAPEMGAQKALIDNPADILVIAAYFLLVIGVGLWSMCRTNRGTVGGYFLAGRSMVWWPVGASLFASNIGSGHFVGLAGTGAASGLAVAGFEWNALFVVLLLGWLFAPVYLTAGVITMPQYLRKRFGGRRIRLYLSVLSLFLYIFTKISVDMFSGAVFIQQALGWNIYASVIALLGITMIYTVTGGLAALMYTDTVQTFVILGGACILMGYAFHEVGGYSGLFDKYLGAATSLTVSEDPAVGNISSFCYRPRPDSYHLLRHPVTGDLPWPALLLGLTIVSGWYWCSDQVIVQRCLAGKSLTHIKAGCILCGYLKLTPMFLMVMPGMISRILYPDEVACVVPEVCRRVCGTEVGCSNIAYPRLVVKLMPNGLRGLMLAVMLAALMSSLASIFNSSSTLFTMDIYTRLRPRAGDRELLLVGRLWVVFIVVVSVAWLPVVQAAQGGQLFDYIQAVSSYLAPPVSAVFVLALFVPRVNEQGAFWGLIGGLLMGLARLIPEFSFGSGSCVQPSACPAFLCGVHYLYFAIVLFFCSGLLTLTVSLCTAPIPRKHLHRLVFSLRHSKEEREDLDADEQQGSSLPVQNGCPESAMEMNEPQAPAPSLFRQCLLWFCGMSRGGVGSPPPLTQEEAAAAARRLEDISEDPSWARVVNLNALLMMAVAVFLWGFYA
# Homo sapiens = species on record: Homo sapiens; assay: Selectivity ratio of IC50 for human full length SGLT1 to IC50 for human full length SGLT2
# Outline: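 Ratio of IC50 at hSGLT1 to IC50 at hSGLT2, both from the [14C]methyl-α-D-glucopyranoside uptake assay in stably transfected NIH3T3 cells.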
# Mus musculus [3] = assay: Effect on urinary volume in C57BL/6J mouse at 1 mg/kg, po administered as single dose measured after 24 hrs (reference value: 1.24 +/- 0.45 mL); assay type: ADME, organism-based; details: in vivo
# Mus musculus [4] = assay: Effect on urine glucose concentration in C57BL/6J mouse at 1 mg/kg, po administered as single dose measured after 24 hrs by glucose oxidase method (reference value: 0.74 +/- 0.14 mmol/L); assay type: functional
# Mus musculus [5] = assay: Effect on urine glucose excretion in C57BL/6J mouse at 1 mg/kg, po administered as single dose measured after 24 hrs assessed per 100 grams (reference value: 0.84 +/- 0.40 mg ); assay type: functional
# Rattus norvegicus [6] = assay: Effect on urinary volume in Sprague-Dawley rat at 1 mg/kg, po administered as single dose measured after 24 hrs (reference value: 24.17 +/- 7.11 mL); assay type: ADME, organism-based; details: in vivo
# Rattus norvegicus [7] = assay: Effect on urine glucose concentration in Sprague-Dawley rat at 1 mg/kg, po administered as single dose measured after 24 hrs by glucose oxidase method (reference value: 0.28 +/- 0.16 mmol/L); assay type: functional
# Rattus norvegicus [8] = assay: Effect on urine glucose excretion in Sprague-Dawley rat 1 mg/kg, po administered as single dose measured after 24 hrs assessed per 100 grams (reference value: 0.51 +/- 0.40 mg); assay type: functional
# [9] = Oral bioavailability in mouse at 10 mg/kg administered as single dose; assay type: ADME, organism-based; details: in vivo
# Outline: (§2)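 Mouse pharmacokinetics after a single intravenous dose of 2 mg/kg or a single oral dose of 10 mg/kg. Plasma parameters derived for each route; oral bioavailability calculated by comparing the two routes.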
# [10] = Mean residence time infinity in mouse at 10 mg/kg, po administered as single dose; assay type: ADME, organism-based; details: in vivo; outline: as §2
# [11] = AUClast in mouse at 10 mg/kg, po administered as single dose; assay type: ADME, organism-based; parameters: dose 10 mg/kg, time 0 - last, route oral; details: in vivo; outline: as §2
# [12] = AUCinfinity in mouse at 10 mg/kg, po administered as single dose; assay type: ADME, organism-based; parameters: dose 10 mg/kg, time infinity, route oral; details: in vivo; outline: as §2
# [13] = Cmax in mouse at 10 mg/kg, po administered as single dose; assay type: ADME, organism-based; parameters: dose 10 mg/kg, route oral; details: in vivo; outline: as §2
# [14] = Tmax in mouse at 10 mg/kg, po administered as single dose; assay type: ADME, organism-based; details: in vivo; outline: as §2
# [15] = Half-life in mouse at 10 mg/kg, po administered as single dose; assay type: ADME, organism-based; details: in vivo; outline: as §2
# [16] = Volume of distribution at steady state in mouse at 2 mg/kg, iv administered as single dose; assay type: ADME, organism-based; details: in vivo, read-out: Vdss; outline: as §2
# [17] = Mean residence time infinity in mouse at 2 mg/kg, iv administered as single dose; assay type: ADME, organism-based; details: in vivo; outline: as §2
# [18] = AUCinfinity in mouse at 2 mg/kg, iv administered as single dose; assay type: ADME, organism-based; parameters: dose 2 mg/kg, route intravenous, time infinity; details: in vivo; outline: as §2
# [19] = Clearance in mouse at 2 mg/kg, iv administered as single dose; assay type: ADME, organism-based; details: in vivo; outline: as §2
# [20] = AUClast in mouse at 2 mg/kg, iv administered as single dose; assay type: ADME, organism-based; parameters: dose 2 mg/kg, route intravenous, time 0 - last; details: in vivo; outline: as §2
# [21] = Half-life in mouse at 2 mg/kg, iv administered as single dose; assay type: ADME, organism-based; details: in vivo; outline: as §2
# Mus musculus [22] = assay: Hypoglycemic activity in orally dosed C57BL/6J mouse assessed as glucose tolerance improvement administered as single dose measured after 120 mins post glucose challenge by OGTT; assay type: functional, organism-based
# Outline: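 Male mice fasted overnight (14 h), then gavaged with 1 or 3 mg/kg or vehicle (0.9% NaCl, 0.5% methyl cellulose); n = 8. Glucose 3 g/kg given by gavage 2 h later. Blood glucose taken at -120, 0, 15, 30, 60, 90 and 120 min. AUC0-2 h by trapezoidal rule; t-test against vehicle.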
smiles,measurement,setting,value
CCc1ccc(Cc2cc3c(cc2C)CO[C@]32O[C@H](C)[C@@H](O)[C@H](O)[C@H]2O)s1,IC50,[1],1 µM
same,IC50,[2],0.0045 µM
same,Ratio IC50,Homo sapiens,216
same,Activity,Mus musculus [3],1.21 mL
same,Activity,Mus musculus [4],92.99 mmol/L
same,Activity,Mus musculus [5],110.53 mg
same,Activity,Rattus norvegicus [6],24.67 mL
same,Activity,Rattus norvegicus [7],93.8 mmol/L
same,Activity,Rattus norvegicus [8],134.23 mg
same,bioavailability,[9],53.4%
same,MRT inf,[10],8.9 h
same,AUC(0-t),[11],3010 ng·h/mL
same,AUC(0-inf),[12],5580 ng·h/mL
same,Cmax,[13],740 ng/mL
same,Tmax,[14],0.33 h
same,half-life,[15],5.95 h
same,Vd,[16],10.1 L/kg
same,MRT inf,[17],13.1 h
same,AUC(0-inf),[18],2320 ng·h/mL
same,clearance,[19],19.9 mL/min/kg
same,AUC(0-t),[20],1130 ng·h/mL
same,half-life,[21],10.8 h
same,Activity,Mus musculus [22],Dose-dependent effect
